From PubChem BioAssay
Hits are enriched below; roughly 3.5% of the tested compounds scored in any of these assays.
MrgX1 antag – antagonists of human MrgX1 receptor; Q96LB2; hit rate 1.3% among 310,000; MRGX1-HEK293 calcium flux, Fluo-4, BAM8-22 antagonism; stronger effect = lower value; B-score at 10 µM; AID 588676;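 active = calcium-response B-score plate-corrected more than 3 library SD below zero, starting fluorescence within 5 deviations, no agonist response on first addition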;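 also: peak minus trough fluorescence over baseline after final BAM8-22 challenge near maximal dose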
Target sequence (Q96LB2 whole entry, looked up): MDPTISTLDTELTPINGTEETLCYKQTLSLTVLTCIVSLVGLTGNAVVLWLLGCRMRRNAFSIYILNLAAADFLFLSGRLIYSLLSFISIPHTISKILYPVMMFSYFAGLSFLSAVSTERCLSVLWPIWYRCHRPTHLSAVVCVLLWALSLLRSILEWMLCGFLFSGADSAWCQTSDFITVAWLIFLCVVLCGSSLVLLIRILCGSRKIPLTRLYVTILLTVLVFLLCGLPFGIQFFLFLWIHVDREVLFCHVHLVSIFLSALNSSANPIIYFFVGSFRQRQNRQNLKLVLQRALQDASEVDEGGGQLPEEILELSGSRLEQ
RGS4 act – RGS4 potentiation or activation. B-score at 10 µM. HEK293 M3R/inducible RGS4, carbachol calcium flux Fluo4; stronger effect = lower value. AID 463111. hit rate 0.92% among 310,000;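 active = B-score of the integrated calcium signal more than 4 SD below the library mean, with starting fluorescence not abnormally high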;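 also: negative B-score means reduced calcium response which marks RGS4 activation or potentiation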
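Assay system: Inducible-RGS4 HEK293 cells carrying M3 receptor | Schedule: Compound preincubation 20 min at room temperature before agonist | Signal: Kinetic calcium fluorescence imaging with Fluo4-AM dye, 2 µM | Read-out basis: B score from integrated fluorescence ratio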
MrgX1 agonist – activates human MrgX1 receptor signaling. Q96LB2. MrgX1-HEK293 cells, Fluo-4 calcium fluorescence, agonist mode; stronger effect = higher value. B-score at 10 µM. hit rate 0.44% among 310,000;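 active = calcium response B-score plate-corrected fluorescence ratio at least 3 library SD, with starting fluorescence B-score inside 5 SD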
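System – MrgX1-expressing HEK293 cells · Incubation – cells plated overnight, dye loaded 0.5 h 37 °C, 0.5 h room temperature · Technique – kinetic Fluo-4 NW fluorescence of intracellular calcium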
RGS4 block – human RGS4 inhibition | hit rate 0.45% among 310,000 | P49798 | B-score at 10 µM | HEK293 M3R/RGS4 inducible, Fluo-4 calcium flux; stronger effect = higher value; triggered by carbachol at its EC20;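 active = B-score, a plate-corrected calcium signal, over three deviations above library mean, with baseline fluorescence within five deviations of library mean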;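 also: RGS4 expression induced by doxycycline in cells with stable M3 receptor; B-score is computed from the integrated fluorescence ratio over baseline after carbachol; higher B-score means a larger calcium signal and so more RGS4 inhibition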
Target sequence (P49798 whole entry, looked up): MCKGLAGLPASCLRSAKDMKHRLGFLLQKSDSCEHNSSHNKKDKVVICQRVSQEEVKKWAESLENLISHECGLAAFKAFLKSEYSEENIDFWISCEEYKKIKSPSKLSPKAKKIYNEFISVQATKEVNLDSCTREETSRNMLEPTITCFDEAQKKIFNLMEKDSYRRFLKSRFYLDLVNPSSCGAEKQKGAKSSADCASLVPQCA
MrgX1 PAM – allosterically activates human MrgX1 receptor signaling; Q96LB2; MrgX1-HEK293, Fluo-4 calcium flux, FDSS; stronger effect = higher value; B-score at 10 µM; hit rate 0.63% among 310,000; AID 588675;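 active = plate-corrected calcium response at least 3 library SD above typical, normal starting fluorescence, not activating the receptor alone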;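 also: compound read alongside a low EC10 to EC30 dose of BAM8-22 agonist; peak minus trough fluorescence over baseline measured at the second addition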
Starred values were filed as active, the others as inactive; i = inactive; . = no result given.

SMILES | MrgX1 antag | RGS4 act | MrgX1 agonist | RGS4 block | MrgX1 PAM
CC1CCCN(C(=O)CSc2cnc3ccccc3n2)C1 (stereo unspecified) | i | i | i | i | i
CC(=O)Nc1ccc(SCC(=O)OCC(=O)NC(=O)NCCC(C)C)cc1 | -7.35* | i | i | i | i
CN(C)S(=O)(=O)N(CC(=O)NCCSCc1ccc(Cl)cc1)c1ccccc1 | -7.83* | i | i | i | i
Cc1ccc(C2CC(=O)NC(SCc3ccccc3)=C2C#N)o1 (stereo unspecified) | i | i | 29.6* | i | i
CN1CCN(Cc2ccc(Sc3ccc(Cl)cc3)c([N+](=O)[O-])c2)CC1 | i | -8.27* | i | i | i
CC(C)C[C@@]12C(=O)N(c3cccc(Cl)c3)C(=O)N1[C@H](c1ccc(Cl)cc1)[C@@H]1C(=O)N(C3CCCCC3)C(=O)[C@@H]12 | i | i | i | i | i
NNC(=O)c1ccc(S(=O)(=O)N2CCc3ccccc32)cc1 | i | i | i | i | i
CC1=CC(=C(C#N)C#N)c2ccccc2N1C | i | i | i | i | i
CCO[C@@H]1OC(C(=O)O)=C[C@H](C2CC2)[C@H]1CCCO | i | i | i | i | i
CCOC(=O)CNc1cccc(C(F)(F)F)c1 | i | i | i | i | i
COc1ccccc1NC(=O)N1CCCC1C(=O)NCc1ccccc1Cl (stereo unspecified) | i | i | i | i | i
CCOC(=O)N1CCC(Nc2nc3ccccc3nc2NS(=O)(=O)c2ccc(Cl)cc2)CC1 | i | i | i | i | i
Cc1ccc(C(=O)NN2CCOCC2)cc1 | -4.96* | i | i | i | i
COc1ccc(CCNC(=O)COC(=O)/C=C/c2ccc(OC)c(OC)c2)cc1 | -4.52* | i | i | i | i
CCOC(=O)c1c(-c2ccccc2)nnn1-c1nc(OCC)nc(N2CCCCC2)n1 | i | -8.67* | i | i | i
O=c1cc(-c2ccccc2)c2c(O)cc(O)cc2o1 | i | i | 29.5* | i | i
Cc1cccc(C(=O)N2CCN=C2SCc2ccc([N+](=O)[O-])cc2)c1 | i | -8.57* | i | i | i
COCCCNCCOc1ccc(C(C)(C)c2ccccc2)cc1 | i | -7.75* | i | i | i
CCC[N+]1(CC#CC(O)(c2ccccc2)C2CCCCC2)CCCCC1 (stereo unspecified) | i | -8.15* | i | i | i
CCNC(=O)/C(C#N)=C/c1c(N2CCN(c3cccc(Cl)c3)CC2)nc2c(C)cccn2c1=O | i | -10.7* | i | i | i
Cc1ccc(CNC(=O)Cc2ccc(-n3cccc3)cc2)cc1 | i | i | i | i | i
CC(CNC(=O)C1CCCN(S(=O)(=O)N2CCOCC2)C1)c1ccccc1 (stereo unspecified) | i | i | i | i | i
COc1ccc(C(=O)COC(=O)CCNS(=O)(=O)c2ccccc2)cc1Br | -5.61* | i | i | i | i
Cn1c(SCC(=O)NCc2cccs2)nnc1-c1ccc(O)cc1 | i | i | i | i | i
CC(=O)Nc1ccc(NC(=O)c2ccccc2C)cc1 | i | i | i | i | i
SMILES | MrgX1 antag | RGS4 act | MrgX1 agonist | RGS4 block | MrgX1 PAM
O=C(NCC1CCCO1)c1sc(=S)n2c1[nH]c(=O)c1ccc(C(=O)N3CCCCC3)cc12 (stereo unspecified) | i | i | i | i | i
C=CCNc1nnc(Sc2ncccc2[N+](=O)[O-])s1 | i | i | i | i | i
COc1ccc(CCNC(=O)c2ccc3c(c2)NC(=O)C(CSCc2cc(C)ccc2C)N3)cc1OC (stereo unspecified) | i | i | 27.5* | i | i
O=C(c1ccncc1)N1N=C(C2CCCCC2)CC1(O)C(F)(F)F (stereo unspecified) | i | -7.41* | i | i | i
CCOc1ccc(NC(=O)COC(=O)Cc2ccc(S(=O)(=O)N3CCOCC3)s2)cc1 | i | i | i | i | i
Cc1ccc(N(CC2CO2)S(=O)(=O)c2ccc([N+](=O)[O-])cc2)cc1 (stereo unspecified) | i | i | i | i | 7.39*
CN(C)c1ccc2nc3ccc(=[N+](C)C)cc-3sc2c1 | i | -7.55* | i | i | i
CCn1c(COc2ccc(OC)cc2)nc2ccccc21 | i | i | i | i | i
CC1=NN(c2ccccc2)C(=O)C1C(=O)c1ccc(Cl)cc1 (stereo unspecified) | i | i | 32* | i | i
Cc1ccc(NC(=O)CN2C(=O)COc3ccc(S(=O)(=O)N4CCCC4)cc32)cc1C | i | i | i | i | i
C#CCOCCOCCOCCNc1nc(N2CCN(C(=O)CCCCCCCCCCNC(=O)[C@H]([C@@H](C)CC)n3cc(CCCCCN)nn3)CC2)nc(N2CCN(C(=O)CCCCCCCCCCNC(=O)[C@@H]([C@H](C)CC)n3cc(CCCCCN)nn3)CC2)n1 | i | . | 106* | . | i
CC(=O)N1CCN(C2=NC(=O)/C(=C/c3ccc(OS(=O)(=O)c4ccccc4)cc3)S2)CC1 | i | i | i | i | i
Cc1nn(CCOc2ccccc2)c(=O)n1-c1ccccc1 | i | i | i | i | i
COc1cc(C2C(C#N)=C(N)OC3=C2C(=O)CC(C)(C)C3)c([N+](=O)[O-])cc1OC (stereo unspecified) | i | i | 29.2* | i | i
NCC(c1ccccc1)c1c[nH]c2ccccc12 (stereo unspecified) | i | i | i | i | i
Cc1cccc(NC(=O)C23CCC(C)(/C(=N/O)C2)C3(C)C)c1 (stereo unspecified) | -5.8* | i | i | i | i
C/C(=N\NC(=S)NC1CCCCC1)c1ccc(Cl)c(Cl)c1 | -4.91* | i | i | i | i
Cc1cc(/C=C2\C(=N)N3C(SCc4ccccc4)=NSC3=NC2=O)c(C)n1Cc1ccccc1 | i | i | i | i | i
CCCOP(=O)(c1ccc(N(C)C)cc1)C(Nc1ccccc1)c1ccc(N(C)C)cc1 (stereo unspecified) | i | i | i | i | i
CC1CN(C(=O)COC(=O)c2cc(Cl)ccc2[N+](=O)[O-])CC(C)O1 (stereo unspecified) | -4.78* | i | i | i | i
CN1CCc2c(sc(NC(=O)c3ccc4ccccc4c3)c2C(N)=O)C1 | i | i | 37.5* | i | i
CC(=O)c1c(C)[nH]c(C(=O)NCCc2c[nH]c3ccccc23)c1C | i | i | i | i | i
COc1ccc(Nc2nc(N3CCCC3)nc(N3CCOCC3)n2)cc1 | i | i | i | i | i
Cc1ccc(/C=C2\Oc3c(ccc(O)c3CN3CCN(CCO)CC3)C2=O)cc1 | i | -9.98* | i | i | i
Cc1cc(C)[n+](-c2ccc(Oc3ccccc3)c(S(=O)(=O)[O-])c2)[nH]1 | i | i | i | i | i
CCOc1ccccc1/C=N/OCC(=O)NCc1ccc(F)cc1 | i | i | i | i | i
Cn1c(=O)c([N+](=O)[O-])c(NCC(O)c2ccccc2)c2ccccc21 (stereo unspecified) | -5.65* | i | i | i | i
